Test results taken from ChEMBL document CHEMBL1158489, “Synthesis and evaluation of 4-acyl-2-thiazolylhydrazone derivatives for anti-Toxoplasma efficacy in vitro” (J Med Chem, 2009).
Calls of active or inactive are those of the source. The rule behind the calls is not given here.

Assays:
[1] = test system: Toxoplasma gondii; assay: Antiparasitic activity against Toxoplasma gondii 2F tachyzoites infected in HFF assessed as parasite growth inhibition-related decrease in beta-galactosidase activity treated prior to infection measured after 5 days by spectrophotometry; type: functional, organism-based; details: 120 h
[2] = Cytotoxicity against human HFF by spectrophotometry; type: cell-based; details: HFF cells, read-out: TD50 (the source's name)
[3] = Therapeutic index, ratio of TD50 for human HFF to IC50 for Toxoplasma gondii 2F tachyzoites; details: HFF cells and Toxoplasma gondii 2F tachyzoites, read-out: TI
[4] = test system: Toxoplasma gondii; assay: Antiparasitic activity against Toxoplasma gondii 2F tachyzoites infected in HFF assessed as inhibition of tachyzoite host cell invasion at 25 uM treated 20 mins prior to infection measured after 1 hr using DAPI staining by immunofluorescence microscopy relative to control; type: functional; design: scale not given: the % may be the effect or the level left
Outline: (§1)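 Tachyzoites (strain 2F) preincubated with compound or DMSO (final 25 μM) at room temperature 20 min, then added to HFF monolayers; 1 h at 37 °C, 5% CO2, rinsed and fixed. Red/green sequential staining: attached/extracellular parasites labelled Rb anti-p30 with Alexa Fluor 594 (red), penetrated/intracellular green, host nuclei blue. Penetrated and attached counts compared with DMSO control.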

[5] = test system: Toxoplasma gondii; assay: Antiparasitic activity against Toxoplasma gondii 2F tachyzoites infected in HFF assessed as decrease in parasite penetration and attachment to host cell at 25 uM treated 20 mins prior to infection measured after 1 hr using DAPI staining by immunofluorescence microscopy relative to control; type: functional; design: scale not given: the % may be the effect or the level left; outline: as §1
[6] = test system: Toxoplasma gondii; assay: Antiparasitic activity against Toxoplasma gondii 2F tachyzoites infected in HFF assessed as inhibition of intracellular parasite replication at 25 uM treated 2 hrs postinfection measured after 26 hrs using DAPI staining by fluorescence microscopy relative to control; type: functional, organism-based
Outline: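 HFF monolayers inoculated with tachyzoites, 2 h incubation, then compound (final 25 μM) or DMSO control added to medium. Replication ran 26 h; monolayers fixed, permeabilized, immunolabelled with Rb anti-p30 (SAG1) and goat anti-rabbit Alexa Fluor 594 (red), imaged by fluorescence.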

Structure (SMILES)	IC50 [1] [µM]	IC90 [1] [µM]	CC50 [2] [µM]	selectivity ratio [3]	Activity [4] [%]	Activity [5] [%]	Activity [6]
CC1CCCC/C1=N/Nc1nc(C(=O)O)cs1 (centres undefined)	128	310	≥ 320	4			
CCOC(=O)c1csc(NN=C2CCCCCC2)n1	77	226	≥ 320	7			
CCOC(=O)c1csc(N/N=C/c2ccc3c(c2)OCO3)n1	479	2590	≥ 320	1			
COc1cc(Cc2cnc(N)nc2N)cc(OC)c1OC [TRIMETHOPRIM]	14		≥ 320	41			
CCOC(=O)c1csc(N/N=C/c2ccco2)n1	≥ 320		≥ 320				
CC1CCC/C1=N/Nc1nc(C(=O)O)cs1 (centres undefined)	≥ 320		≥ 320				
CCOC(=O)c1csc(N/N=C2/CCCC(C)C2)n1 (centres undefined)	15	46	84	6	48		
O=C(O)c1csc(NN=C2CCCCC2)n1	≥ 320		≥ 320		45		
CC1CCC/C(=N/Nc2nc(C(=O)O)cs2)C1 (centres undefined)	≥ 320		≥ 320				
CCOC(=O)c1csc(N/N=C/c2ccncc2)n1	≥ 320		≥ 320		49		
CC1CC/C(=N/Nc2nc(C(=O)O)cs2)C1 (centres undefined)	38	70	82	2	47		
CCOC(=O)c1csc(N/N=C(\C)c2cc3ccccc3oc2=O)n1	21	55	≥ 320	27			
CCOC(=O)c1csc(N/N=C(\C)c2cccnc2)n1	34	86	≥ 320	17			
CCOC(=O)c1csc(N/N=C(\C)c2cccs2)n1	37	136	≥ 320	15			
CCOC(=O)c1csc(N/N=C/c2c[nH]c3ccccc23)n1	280	2240	≥ 320	2			
CCOC(=O)c1csc(N/N=C2/CCCC2C)n1 (centres undefined)	130	248	≥ 320	4			

Structure (SMILES)	IC50 [1] [µM]	IC90 [1] [µM]	CC50 [2] [µM]	selectivity ratio [3]	Activity [4] [%]	Activity [5] [%]	Activity [6]
CCOC(=O)c1csc(N/N=C(\C)c2ccco2)n1	49	161	241	5			
O=C(O)c1csc(NN=C2CCCC2)n1	≥ 320		≥ 320			47	
CCOC(=O)c1csc(N/N=C2/CCC(C)C2)n1 (centres undefined)	59	190	≥ 320	10	48		
CCOC(=O)c1csc(N/N=C(\C)c2ccncc2)n1	64	188	≥ 320	9			
CCOC(=O)c1csc(NN=C2CCCCC2)n1	160	638	≥ 320	4	45		
O=C(O)c1csc(NN=C2CCCCCC2)n1	179	3870	≥ 320	3			
CCOC(=O)c1csc(N/N=C(\C)c2ccc3ccccc3c2)n1	43	88	127	3	45		
CCOC(=O)c1csc(N/N=C/c2cccs2)n1	≥ 320		≥ 320				
CC1CCC(=NNc2nc(C(=O)O)cs2)CC1 (centres undefined)	≥ 320		≥ 320				
CCOC(=O)c1csc(N/N=C/c2cccc3ccccc23)n1	52	182	≥ 320	11	35	47	
CCOC(=O)c1csc(N/N=C(\C)c2ccccn2)n1	3	7	6	2	147		Active
CCOC(=O)c1csc(N/N=C2/CCCCC2C)n1 (centres undefined)	185	508	≥ 320	3			
CCOC(=O)c1csc(N/N=C/c2cccnc2)n1	162	398	≥ 320	4			
CCOC(=O)c1csc(NN=C2CCC(C)CC2)n1 (centres undefined)	60	151	≥ 320	9			
CCOC(=O)c1csc(NN=C2CCCC2)n1	92	239	≥ 320	6			
